Where “and” joins values, the source holds several entries; their conditions need not be identical. Identical values can stand only once.
System: U2OS
Experiment: Multiplex assay against U2OS
Format: toxicity, cell-based
Details: human
Method in brief: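 Phenotypes for tubulin, mitochondrial mass and membrane permeability are expressed as per cents of healthy-nucleus cells. Cells were stained live at seeding with Hoechst33342, BioTracker Green Microtubule Cytoskeleton Dye, MitoTracker Red and Annexin V Alexa Fluor 680, then imaged after compound addition on a CQ1 microscope at 37°C and 5% CO2. Machine-learning gating in CellPathfinder separated Hoechst high-intensity objects from normal cells, divided normal cells by nuclear state (healthy, pyknosed, fragmented) and divided pyknosed cells into mitotic or apoptotic.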

[1] = 12 h, 1 µM, compound concentration 1 uM
[2] = 12 h, 10 µM, compound concentration 10 uM
[3] = 24 h, 1 µM, compound concentration 1 uM
[4] = 24 h, 10 µM, compound concentration 10 uM
[5] = 48 h, 1 µM, compound concentration 1 uM
[6] = 48 h, 10 µM, compound concentration 10 uM

COC[C@@H](c1ccc(C(F)(F)F)cc1)N1CCN(C2(C)CCN(C(=O)c3c(C)ncnc3C)CC2)C[C@@H]1C.O=C(O)/C=C\C(=O)O [VICRIVIROC MALEATE]
Population Apoptotic (%) [1]: 82% and 81%
Population Fragmented Nuclei (%) [1]: 34% and 21%
Population Healthy Nuclei (%) [1]: 54% and 67%
Population Hoechst High Intensity Objects (%) [1]: 4% and 2%
Population Membrane Permeable-Phenotype (%) [1]: 8% and 11%
Population Mitochondria Different-Phenotype (%) [1]: 4% and 14%
Population Mitotic Cells (%) [1]: 17% and 18%
Population Normal (%) [1]: 95% and 97%
Population Pyknosed Nuclei (%) [1]: 11% and 10%
Population Tubulin-Different-Phenotype (%) [1]: 3% and 7%
Total Cell Count [1]: 261 and 105
Population Apoptotic (%) [2]: 86% and 33%
Population Fragmented Nuclei (%) [2]: 26% and 28%
Population Healthy Nuclei (%) [2]: 65%
Population Hoechst High Intensity Objects (%) [2]: 1% and 2%
Population Membrane Permeable-Phenotype (%) [2]: 13% and 5%
Population Mitochondria Different-Phenotype (%) [2]: 3% and 6%
Population Normal (%) [2]: 98% and 97%
Population Pyknosed Nuclei (%) [2]: 8% and 6%
Population Tubulin-Different-Phenotype (%) [2]: 3% and 6%
Total Cell Count [2]: 270 and 91
Population Apoptotic (%) [3]: 77% and 93%
Population Fragmented Nuclei (%) [3]: 25% and 20%
Population Healthy Nuclei (%) [3]: 67% and 64%
Population Hoechst High Intensity Objects (%) [3]: 3% and 4%
Population Membrane Permeable-Phenotype (%) [3]: 5% and 10%
Population Normal (%) [3]: 96% and 95%
Population Pyknosed Nuclei (%) [3]: 7% and 15%
Population Tubulin-Different-Phenotype (%) [3]: 2% and 10%
Total Cell Count [3]: 301 and 111
Population Apoptotic (%) [4]: 80% and 83%
Population Fragmented Nuclei (%) [4]: 25%
Population Healthy Nuclei (%) [4]: 68%
Population Hoechst High Intensity Objects (%) [4]: 1%
Population Membrane Permeable-Phenotype (%) [4]: 3% and 4%
Population Mitochondria Different-Phenotype (%) [4]: 3% and 2%
Population Mitotic Cells (%) [4]: 19% and 16%
Population Normal (%) [4]: 98%
Population Pyknosed Nuclei (%) [4]: 6%
Population Tubulin-Different-Phenotype (%) [4]: 2% and 7%
Population Apoptotic (%) [5]: 78% and 93%
Population Fragmented Nuclei (%) [5]: 20% and 25%
Population Healthy Nuclei (%) [5]: 68% and 62%
Population Hoechst High Intensity Objects (%) [5]: 3% and 1%
Population Membrane Permeable-Phenotype (%) [5]: 3% and 13%
Population Mitochondria Different-Phenotype (%) [5]: 2% and 11%
Population Normal (%) [5]: 96% and 98%
Population Pyknosed Nuclei (%) [5]: 10% and 11%
Population Tubulin-Different-Phenotype (%) [5]: 1% and 10%
Total Cell Count [5]: 416 and 142
Population Apoptotic (%) [6]: 80% and 93%
Population Fragmented Nuclei (%) [6]: 19% and 18%
Population Healthy Nuclei (%) [6]: 70% and 68%
Population Hoechst High Intensity Objects (%) [6]: 2% and 5%
Population Membrane Permeable-Phenotype (%) [6]: 3%
Population Mitochondria Different-Phenotype (%) [6]: 2% and 6%
Population Normal (%) [6]: 97% and 94%
Population Pyknosed Nuclei (%) [6]: 9% and 12%
Population Tubulin-Different-Phenotype (%) [6]: 1% and 6%

O=C(NCCNCC(O)COc1ccc(O)cc1)N1CCOCC1.O=C(NCCNCC(O)COc1ccc(O)cc1)N1CCOCC1.O=C(O)/C=C/C(=O)O (stereo not given) [XAMOTEROL FUMARATE]
Population Apoptotic (%) [1]: 71% and 83%
Population Fragmented Nuclei (%) [1]: 27% and 19%
Population Healthy Nuclei (%) [1]: 66% and 68%
Population Hoechst High Intensity Objects (%) [1]: 2% and 3%
Population Membrane Permeable-Phenotype (%) [1]: 6% and 13%
Population Mitochondria Different-Phenotype (%) [1]: 1%
Population Mitotic Cells (%) [1]: 28% and 16%
Population Normal (%) [1]: 97% and 96%
Population Pyknosed Nuclei (%) [1]: 5% and 11%
Population Tubulin-Different-Phenotype (%) [1]: 2% and 5%
Total Cell Count [1]: 265 and 110
Population Apoptotic (%) [2]: 92% and 100%
Population Fragmented Nuclei (%) [2]: 28% and 15%
Population Healthy Nuclei (%) [2]: 60% and 73%
Population Hoechst High Intensity Objects (%) [2]: 0% and 4%
Population Membrane Permeable-Phenotype (%) [2]: 6% and 4%
Population Mitochondria Different-Phenotype (%) [2]: 2% and 3%
Population Mitotic Cells (%) [2]: 7% and 0%
Population Normal (%) [2]: 99% and 95%
Population Pyknosed Nuclei (%) [2]: 11%
Population Tubulin-Different-Phenotype (%) [2]: 4% and 7%
Total Cell Count [2]: 239 and 118
Population Apoptotic (%) [3]: 85% and 80%
Population Fragmented Nuclei (%) [3]: 24% and 18%
Population Healthy Nuclei (%) [3]: 68% and 69%
Population Hoechst High Intensity Objects (%) [3]: 0% and 1%
Population Membrane Permeable-Phenotype (%) [3]: 5% and 10%
Population Mitochondria Different-Phenotype (%) [3]: 0% and 4%
Population Mitotic Cells (%) [3]: 15% and 20%
Population Normal (%) [3]: 99% and 98%
Population Pyknosed Nuclei (%) [3]: 6% and 11%
Population Tubulin-Different-Phenotype (%) [3]: 1% and 5%
Total Cell Count [3]: 312 and 129
Population Apoptotic (%) [4]: 89% and 78%
Population Fragmented Nuclei (%) [4]: 22% and 16%
Population Healthy Nuclei (%) [4]: 66% and 70%
Population Hoechst High Intensity Objects (%) [4]: 1%
Population Membrane Permeable-Phenotype (%) [4]: 6%
Population Mitochondria Different-Phenotype (%) [4]: 2%
Population Mitotic Cells (%) [4]: 10% and 21%
Population Normal (%) [4]: 98%
Population Pyknosed Nuclei (%) [4]: 10% and 12%
Population Tubulin-Different-Phenotype (%) [4]: 2% and 6%
Total Cell Count [4]: 270 and 152
Population Apoptotic (%) [5]: 90% and 91%
Population Fragmented Nuclei (%) [5]: 18% and 23%
Population Healthy Nuclei (%) [5]: 75% and 62%
Population Hoechst High Intensity Objects (%) [5]: 1% and 2%
Population Membrane Permeable-Phenotype (%) [5]: 4% and 6%
Population Mitochondria Different-Phenotype (%) [5]: 2% and 3%
Population Mitotic Cells (%) [5]: 9% and 8%
Population Normal (%) [5]: 98% and 97%
Population Pyknosed Nuclei (%) [5]: 6% and 13%
Population Tubulin-Different-Phenotype (%) [5]: 2% and 4%
Total Cell Count [5]: 472 and 171
Population Apoptotic (%) [6]: 89% and 94%
Population Fragmented Nuclei (%) [6]: 18% and 17%
Population Healthy Nuclei (%) [6]: 68% and 73%
Population Hoechst High Intensity Objects (%) [6]: 1% and 2%
Population Membrane Permeable-Phenotype (%) [6]: 2% and 4%
Population Mitochondria Different-Phenotype (%) [6]: 1% and 4%
Population Mitotic Cells (%) [6]: 10% and 5%
Population Normal (%) [6]: 98% and 97%
Population Pyknosed Nuclei (%) [6]: 12% and 9%
Population Tubulin-Different-Phenotype (%) [6]: 2% and 6%
Total Cell Count [6]: 392 and 206

Source: ChEMBL document CHEMBL5724801, “EUbOPEN Chemogenomics Library - Multiplex” (2024)
